From ChEMBL document CHEMBL3352188, “Synthesis, antimicrobial and molecular docking studies of enantiomerically pure N-alkylated β-amino alcohols from phenylpropanolamines” (2014)

Columns and labels:
[1] = system: Micrococcus luteus; assay: Bactericidal activity against Micrococcus luteus MTCC 106 after 24 hrs by two fold dilution method; assay type: functional; details: MTCC 106, 24 h
How it was run: (§1)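 Tubes held 5 mL MHB with two-fold dilutions from 1000 to 7.81 µg/mL and were inoculated with 5 × 10^5 to 1 × 10^6 cells in 0.1 mL MHB, incubated without shaking. Turbidity was checked at 20 h, tubes vortexed and re-incubated 4 h.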

[2] = system: Pseudomonas aeruginosa; assay: Antimicrobial activity against Pseudomonas aeruginosa MTCC 741 at 1 mg/disc after 24 hrs by disc diffusion assay; assay type: functional
How it was run: (§2)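 Disc diffusion on Mueller Hinton agar. Inoculum was grown in MHB for 24 h at 37 °C, swabbed onto the plates and dried for 10 min. Discs with 1 mg compound were left 30 min at room temperature for diffusion, then incubated at 37 °C for 24 h. Inhibition zone was read in mm; run twice. Solvent was the negative control, streptomycin the positive control.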

[3] = system: Klebsiella pneumoniae; assay: Bactericidal activity against Klebsiella pneumoniae MTCC 109 after 24 hrs by two fold dilution method; assay type: functional; details: MTCC 109, 24 h; how it was run: as §1
[4] = system: Staphylococcus aureus; assay: Bactericidal activity against methicillin-resistant Staphylococcus aureus MTCC 96 after 24 hrs by two fold dilution method; assay type: functional; details: MTCC 96, 24 h; how it was run: as §1
[5] = system: Proteus vulgaris; assay: Antimicrobial activity against Proteus vulgaris MTCC 1771 at 1 mg/disc after 24 hrs by disc diffusion assay; assay type: functional; how it was run: as §2
[6] = system: Bacillus subtilis; assay: Antimicrobial activity against Bacillus subtilis MTCC 441 at 1 mg/disc after 24 hrs by disc diffusion assay; assay type: functional; how it was run: as §2
[7] = system: Salmonella typhimurium; assay: Antimicrobial activity against Salmonella typhimurium MTCC 1251 after 24 hrs by two fold dilution method; assay type: functional, Salmonella enterica subsp. enterica serovar Typhimurium; details: Salmonella enterica, MTCC 1251, 24 h
How it was run: (§3)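 Broth two-fold serial dilution in 96-well plates from 1000 to 7.81 µg/mL, compound in DMSO (2%). Inoculum was grown in MHB for 24 h at 37 °C; plates were incubated 24 h at 37 °C. 5 µL of broth was spotted onto MHA; MIC was the lowest concentration with no visible growth on agar. Streptomycin was the positive control.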

[8] = system: Klebsiella pneumoniae; assay: Antimicrobial activity against Klebsiella pneumoniae MTCC 109 at 1 mg/disc after 24 hrs by disc diffusion assay; assay type: functional; how it was run: as §2
[9] = system: Malassezia pachydermatis; assay: Antimicrobial activity against Malassezia pachydermatis after 48 to 72 hrs by two fold dilution method; assay type: functional
How it was run: (§4)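 Yeast was grown in Sabouraud dextrose broth at 28 °C for 48 h and tested per CLSI reference methods. Two-fold serial dilutions from 1000 to 7.81 µg/mL, compound in DMSO (2%), in 96-well plates, incubated 48–72 h at 28 °C. MIC was the lowest concentration with no visible fungal growth. Ketoconazole was the positive control.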

[10] = system: Salmonella enterica subsp. enterica serovar Paratyphi B; assay: Antimicrobial activity against Salmonella paratyphi B after 24 hrs by two fold dilution method; assay type: functional; how it was run: as §3
[11] = system: Klebsiella pneumoniae; assay: Antimicrobial activity against Klebsiella pneumoniae MTCC 109 after 24 hrs by two fold dilution method; assay type: functional; details: MTCC 109, 24 h; how it was run: as §3
[12] = system: Candida albicans; assay: Antimicrobial activity against Candida albicans MTCC 227 after 48 to 72 hrs by two fold dilution method; assay type: functional; how it was run: as §4
[13] = system: Staphylococcus aureus; assay: Antimicrobial activity against Staphylococcus aureus MTCC 96 after 24 hrs by two fold dilution method; assay type: functional; details: MTCC 96, 24 h; how it was run: as §3
[14] = system: Bacillus subtilis; assay: Antimicrobial activity against Bacillus subtilis MTCC 441 after 24 hrs by two fold dilution method; assay type: functional; details: MTCC 441, 24 h; how it was run: as §3
[15] = system: Malassezia pachydermatis; assay: Antimicrobial activity against Malassezia pachydermatis at 1 mg/disc after 24 hrs by disc diffusion assay; assay type: functional
[16] = system: Klebsiella aerogenes; assay: Antimicrobial activity against Enterobacter aerogenes MTCC 111 after 24 hrs by two fold dilution method; assay type: functional; details: MTCC 111, 24 h; how it was run: as §3
[17] = system: Proteus vulgaris; assay: Bactericidal activity against Proteus vulgaris MTCC 1771 after 24 hrs by two fold dilution method; assay type: functional; details: MTCC 1771, 24 h; how it was run: as §1
[18] = system: Shigella flexneri; assay: Antimicrobial activity against Shigella flexneri MTCC 1457 at 1 mg/disc after 24 hrs by disc diffusion assay; assay type: functional; how it was run: as §2
[19] = system: Bacillus subtilis; assay: Bactericidal activity against Bacillus subtilis MTCC 441 after 24 hrs by two fold dilution method; assay type: functional; details: MTCC 441, 24 h; how it was run: as §1
[20] = system: Klebsiella aerogenes; assay: Antimicrobial activity against Enterobacter aerogenes MTCC 111 at 1 mg/disc after 24 hrs by disc diffusion assay; assay type: functional; how it was run: as §2
[21] = system: Shigella flexneri; assay: Bactericidal activity against Shigella flexneri MTCC 1457 after 24 hrs by two fold dilution method; assay type: functional; details: MTCC 1457, 24 h; how it was run: as §1
[22] = system: Shigella flexneri; assay: Antimicrobial activity against Shigella flexneri MTCC 1457 after 24 hrs by two fold dilution method; assay type: functional; details: MTCC 1457, 24 h; how it was run: as §3
[23] = system: Salmonella enterica subsp. enterica serovar Paratyphi B; assay: Bactericidal activity against Salmonella paratyphi B after 24 hrs by two fold dilution method; assay type: functional; how it was run: as §1
[24] = system: Pseudomonas aeruginosa; assay: Antimicrobial activity against Pseudomonas aeruginosa MTCC 741 after 24 hrs by two fold dilution method; assay type: functional; details: MTCC 741, 24 h; how it was run: as §3
[25] = system: Salmonella typhimurium; assay: Antimicrobial activity against Salmonella typhimurium MTCC 1251 at 1 mg/disc after 24 hrs by disc diffusion assay; assay type: functional, Salmonella enterica subsp. enterica serovar Typhimurium; how it was run: as §2
[26] = system: Proteus vulgaris; assay: Antimicrobial activity against Proteus vulgaris MTCC 1771 after 24 hrs by two fold dilution method; assay type: functional; details: MTCC 1771, 24 h; how it was run: as §3
[27] = system: Staphylococcus aureus; assay: Antimicrobial activity against methicillin-resistant Staphylococcus aureus MTCC 96 after 24 hrs by two fold dilution method; assay type: functional; details: MTCC 96, 24 h; how it was run: as §3
[28] = system: Salmonella typhimurium; assay: Bactericidal activity against Salmonella typhimurium MTCC 1251 after 24 hrs by two fold dilution method; assay type: functional, Salmonella enterica subsp. enterica serovar Typhimurium; details: Salmonella enterica, MTCC 1251, 24 h; how it was run: as §1
[29] = system: Staphylococcus aureus; assay: Bactericidal activity against Staphylococcus aureus MTCC 96 after 24 hrs by two fold dilution method; assay type: functional; details: MTCC 96, 24 h; how it was run: as §1
[30] = system: Candida albicans; assay: Fungicidal activity against Candida albicans MTCC 227 after 48 to 72 hrs by two fold dilution method; assay type: functional
[31] = system: Micrococcus luteus; assay: Antimicrobial activity against Micrococcus luteus MTCC 106 after 24 hrs by two fold dilution method; assay type: functional; details: MTCC 106, 24 h; how it was run: as §3
[32] = system: Malassezia pachydermatis; assay: Fungicidal activity against Malassezia pachydermatis after 48 to 72 hrs by two fold dilution method; assay type: functional
[33] = system: Micrococcus luteus; assay: Antimicrobial activity against Micrococcus luteus MTCC 106 at 1 mg/disc after 24 hrs by disc diffusion assay; assay type: functional; how it was run: as §2
[34] = system: Staphylococcus aureus; assay: Antimicrobial activity against […] Staphylococcus aureus MTCC 96 at 1 mg/disc after 24 hrs by disc diffusion assay; assay type: functional; how it was run: as §2
[35] = system: Klebsiella aerogenes; assay: Bactericidal activity against Enterobacter aerogenes MTCC 111 after 24 hrs by two fold dilution method; assay type: functional; details: MTCC 111, 24 h; how it was run: as §1
[36] = system: Candida albicans; assay: Antimicrobial activity against Candida albicans MTCC 227 at 1 mg/disc after 24 hrs by disc diffusion assay; assay type: functional
[37] = system: Staphylococcus aureus; assay: Antimicrobial activity against Staphylococcus aureus MTCC 96 at 1 mg/disc after 24 hrs by disc diffusion assay; assay type: functional; how it was run: as §2
[38] = system: Pseudomonas aeruginosa; assay: Bactericidal activity against Pseudomonas aeruginosa MTCC 741 after 24 hrs by two fold dilution method; assay type: functional; details: MTCC 741, 24 h; how it was run: as §1
[39] = system: Salmonella enterica subsp. enterica serovar Paratyphi B; assay: Antimicrobial activity against Salmonella paratyphi B at 1 mg/disc after 24 hrs by disc diffusion assay; assay type: functional; how it was run: as §2

Structure (SMILES) | MBC [1] | inhibition zone (IZ) [2] | MBC [3] | MBC [4] | inhibition zone (IZ) [5] | inhibition zone (IZ) [6] | MIC [7] | inhibition zone (IZ) [8] | MIC [9] | MIC [10] | MIC [11] | MIC [12] | MIC [13] | MIC [14] | inhibition zone (IZ) [15] | MIC [16] | MBC [17] | inhibition zone (IZ) [18] | MBC [19] | inhibition zone (IZ) [20] | other results
COc1ccc([C@H](C)N[C@H](C)[C@@H](O)c2ccccc2)cc1.Cl | 125 µg/mL | 14 mm | 125 µg/mL | 125 µg/mL | 18 mm | 18 mm | 125 µg/mL | 17 mm | 62.5 µg/mL | 125 µg/mL | 62.5 µg/mL | 62.5 µg/mL | 62.5 µg/mL | 62.5 µg/mL | 19 mm | 62.5 µg/mL | 125 µg/mL | 17 mm | 125 µg/mL | 18 mm | MBC [21]: 125 µg/mL; MIC [22]: 62.5 µg/mL; MBC [23]: 250 µg/mL; MIC [24]: 125 µg/mL; inhibition zone (IZ) [25]: 14 mm; MIC [26]: 62.5 µg/mL; MIC [27]: 62.5 µg/mL; MBC [28]: 250 µg/mL; MBC [29]: 125 µg/mL; MFC [30]: 62.5 µg/mL; MIC [31]: 62.5 µg/mL; MFC [32]: 62.5 µg/mL; inhibition zone (IZ) [33]: 19 mm; inhibition zone (IZ) [34]: 18 mm; MBC [35]: 125 µg/mL; inhibition zone (IZ) [36]: 16 mm; inhibition zone (IZ) [37]: 17 mm; MBC [38]: 250 µg/mL; inhibition zone (IZ) [39]: 17 mm
CC[C@@H](N[C@@H](C)[C@H](O)c1ccccc1)c1ccccc1.Cl | 62.5 µg/mL | 18 mm | 15.6 µg/mL | 31.2 µg/mL | 21 mm | 20 mm | 31.2 µg/mL | 23 mm | 31.2 µg/mL | 62.5 µg/mL | 15.6 µg/mL | 31.2 µg/mL | 31.2 µg/mL | 31.2 µg/mL | 24 mm | 31.2 µg/mL | 31.2 µg/mL | 21 mm | 31.2 µg/mL | 21 mm | MBC [21]: 31.2 µg/mL; MIC [22]: 15.6 µg/mL; MBC [23]: 125 µg/mL; MIC [24]: 62.5 µg/mL; inhibition zone (IZ) [25]: 20 mm; MIC [26]: 31.2 µg/mL; MIC [27]: 31.2 µg/mL; MBC [28]: 31.2 µg/mL; MBC [29]: 31.2 µg/mL; MFC [30]: 31.2 µg/mL; MIC [31]: 31.2 µg/mL; MFC [32]: 31.2 µg/mL; inhibition zone (IZ) [33]: 21 mm; inhibition zone (IZ) [34]: 20 mm; MBC [35]: 62.5 µg/mL; inhibition zone (IZ) [36]: 22 mm; inhibition zone (IZ) [37]: 22 mm; MBC [38]: 62.5 µg/mL; inhibition zone (IZ) [39]: 19 mm
